# Shown are actives, neighbours in structure and some others; about 1.4% of the full set was active somewhere.
# HIF act = HIF pathway transcriptional activators, primary screen, cell-based, U2OS HRE-luciferase, luminescence; 300,000 tested, 0.32% active; activation, % at 7.5 µM (by protocol); U2OS HRE-luciferase reporter; normalized: DMSO 0%, desferrioxamine 100%;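 active means mean activation of at least 10% of the iron chelator positive control signal, with at least half of replicates also reaching 10%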
# GASC-1 inh = inhibitors of GASC-1 histone demethylase, primary screen, biochemical, fluorescence, DELFIA europium; Lysine-specific demethylase 4C (Homo sapiens), Q9H3R0; GST-JMJD2C(1-420) H3K9me3 demethylation; inhibition, % at 2.35 µM; 330,000 tested, 0.069% active; AID 2099, 2009;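 active means more than half of a compound's replicate wells show inhibition beyond 50%, single wells judged on their own value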;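 further: signal counts dimethyl H3K9 product captured on neutravidin plate; 0% = median of DMSO wells and 100% = 0.3 times that DMSO median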
# Target sequence (Q9H3R0 1-420 limits assumed): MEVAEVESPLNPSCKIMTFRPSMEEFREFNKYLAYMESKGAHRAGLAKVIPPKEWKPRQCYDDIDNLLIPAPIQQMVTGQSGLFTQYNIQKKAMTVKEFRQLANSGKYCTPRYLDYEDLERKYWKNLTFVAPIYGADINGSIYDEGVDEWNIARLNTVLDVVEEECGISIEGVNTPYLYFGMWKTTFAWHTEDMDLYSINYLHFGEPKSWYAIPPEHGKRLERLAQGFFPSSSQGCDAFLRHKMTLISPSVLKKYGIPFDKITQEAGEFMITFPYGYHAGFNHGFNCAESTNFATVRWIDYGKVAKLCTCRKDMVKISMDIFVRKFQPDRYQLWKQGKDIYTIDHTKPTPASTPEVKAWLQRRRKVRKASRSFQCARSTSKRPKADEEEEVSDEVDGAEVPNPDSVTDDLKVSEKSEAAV
# Mot1-301 SUMO = yeast Mot1-301 growth rescue at high temperature, primary screen, SUMOylation pathway inhibitor project, S. cerevisiae, ATP luminescence, 38.5C; AID 2716, 2010; 320,000 tested, 1% active; S. cerevisiae Mot1-301 growth rescue; percent above DMSO median, 100 means doubled; growth rescue, % at 18.8 µM;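 active means every valid replicate shows activation above 250% relative to neutral control wells; inactive means the rest, any valid replicate at or below 250%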;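 further: OY570 slx delta 5 strain wells were the positive control but not used for scaling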
# T cell modulator = modulators of CD8 T cell-vesicle binding, primary screen, mouse 2C CD8+ T cells, flow cytometry; 330,000 tested, 0.068% active; AID 2052, 2009; 2C CD8+ T cell-vesicle binding; stronger effect = lower value; response (vesicle binding), % at 7 µM;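 active means response, share of CD8 T cells binding vesicles, and their 90th percentile fluorescence all below set limits, cut at about 80% in these data, passing the limit was not always enough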;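 further: values below 100% mean blocked vesicle binding to the CD8+ T cells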
#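 Benchmarks: naked versus QL9-loaded vesicles / Assay system: purified 2C TCR transgenic mouse naive CD8+ T cells / Technique: high-throughput flow cytometry with anti-B7-1 and anti-CD8 staining / Timing: Cell–vesicle co-incubation 1.5 h at 37 °C, staining 20 min on ice / Read-out: percent CD8+ FL2 mean versus row control / Probe or stimulus: QL9-loaded Drosophila micro-vesicles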
# Mot1 SUMO dose = growth restoration of Mot1-301 yeast on galactose, dose response, SUMO pathway inhibitor project, whole organism, S. cerevisiae, ATP luminescence, cherry-picked samples; growth activity, percent, % at 42 µM; S. cerevisiae Mot1-301 galactose growth, 24 h; -100 = growth of slx-deleted rescue strain; 2,300 tested, under 10 active; AID 493004, 2010; shares compounds with Mot1-301 SUMO;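 active means Signal drops as the depositor expects, and the fitted half-maximal dose is no more than ten times the top valid tested dose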;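 further: more negative values mean stronger growth rescue toward the control strain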
# Active calls of the source: *; i = inactive; · = not tested or not shown; + = active, no number; [ ] = dose if it differs, or a comment.
SMILES,HIF act,GASC-1 inh,Mot1-301 SUMO,T cell modulator,Mot1 SUMO dose
CN(C)c1ccc(CNC(=O)CCNS(=O)(=O)c2cc(Br)cnc2N)cc1,1,4,0,397,·
CCCNC(=O)c1nn2cc(Br)cnc2c1Br,1,4,·,252,·
COc1ccc2cc(C#N)c(Nc3cccc(F)c3)nc2c1,1,-6,572*,222,0
C[C@H](NC(=O)c1ccco1)C(=O)N1CCN(c2ccc(C(F)(F)F)cn2)CC1,·,-1,26,171,·
Cc1conc1NC(c1cccs1)c1ccc2cccnc2c1O (centres undefined),3,-4,-5,191,·
CCOC(=O)/C=c1\s/c(=C\c2sccc2C)c(=O)n1CC(=O)NCc1ccc(C)cc1,-5,18,-14,225,·
CN(C(=O)N1CCN(S(=O)(=O)c2ccccc2)CC1)c1ccccc1,0,25,8,606,·
CCCCN(C(=O)C1=COCCO1)c1c(N)n(Cc2ccccc2)c(=O)[nH]c1=O,0,-10,521*,182,-1
CC1=CC(=O)C(C(C)C)=C/C1=N/OS(=O)(=O)c1ccccc1,-3,1,390*,104,-4
CCOc1cc(N2CCOCC2)c(OCC)cc1NC(=O)COC(=O)COc1ccc(C#N)cc1,0,5,-10,197,·
O=C(N/N=C/C(Br)=C/c1ccccc1)c1n[nH]c2c1CCC2,0,2,508*,293,-1
O=C(CSc1nc2ccccc2[nH]1)NCc1ccc2c(c1)OCO2,·,14,-15,190,·
O=C(Nc1ccc(Cl)cc1)C1CCN(C(=O)c2ccco2)CC1,0,-3,-15,130,·
NS(=O)(=O)c1ccc(CCNC(=O)CSc2nc3ccccc3c(=O)n2CC2CCCO2)cc1 (centres undefined),0,-3,15,295,·
Cc1cc2nc(CCl)cc(=O)n2[nH]1,0,-8,+,174,0
Cc1c(C2(O)CCCCC2)[nH]c2ccc(C#N)cc12,·,28,370*,301,0
CCOC(=O)N1CCN(C(=O)COc2cc(=O)n(CC)c3ccccc23)CC1,1,1,-8,377,·
Cc1occc1C(=O)N1CCN(S(=O)(=O)c2ccc(F)cc2)CC1,·,0,1,518,·
CCC(=O)NC(=S)Nc1ccc(NC(=O)c2ccccc2[N+](=O)[O-])cc1,2,-4,5,120,·
Cc1cc2sc3nc(=O)n(-c4ccccc4)c(=O)n3c2cc1C,8,-4,5,390,·
CN(C)c1nc(N)ncc1-c1ccc(Oc2ccccc2)cc1,0,10,42,332,·
CS(=O)(=O)N1CCN(c2nc3ccccc3s2)CC1,1,-1,-6,284,·
CCc1ccc(N2CC(C(=O)Nc3cccc(S(=O)(=O)N4CCCC4)c3)CC2=O)cc1 (centres undefined),0,7,-2,479,·
Cn1nccc1C(=O)N1CCN(c2ccccc2Cl)CC1,0,0,4,132,·
COC/C=C/C1=CC2=CC(=O)C(C)(OC(=O)c3cnc4ccccc4n3)C(=O)C2=CN1CCOC (centres undefined),-3,5,519*,156,0
SMILES,HIF act,GASC-1 inh,Mot1-301 SUMO,T cell modulator,Mot1 SUMO dose
O=S(=O)(c1ccccc1)N1CCN(c2nc3ccccc3s2)CC1,2,2,453*,170,0
COc1ccc(-c2nnc(SCC(C)C)o2)cc1,1,18,584*,640,1
O=C(O)C1CCC(CNS(=O)(=O)c2ccccc2)CC1 (centres undefined),-1,9,10,198,·
O=C(Cc1ccc(Cl)cc1Cl)OCC(=O)c1ccc[nH]1,1,44,581*,229,1
CC1(C)Cc2c(c(N3CCCC3)nc3sc4c(N5CCN(CCO)CC5)ncnc4c23)CO1,·,-7,707*,499,0
COc1ccc(N(C)S(=O)(=O)c2cccc(C(=O)Nc3nc4ccccc4[nH]3)c2)cc1,-1,7,-10,293,·
CN(CC(=O)Nc1ccccc1Sc1ccccc1)Cc1nc2ccccc2c(=O)[nH]1,0,-5,704*,369,0
CCN(CC(=O)N1CCCCCC1)S(=O)(=O)c1ccc(Cl)cc1,0,-9,+,160,0
COc1ccc(N(CC(=O)NCc2ccc(C)cc2)S(=O)(=O)c2c(C)nn(C)c2C)cc1,·,9,585*,0,0
COC(=O)C1C2C=CC3(CN(CCc4ccccc4)C(=O)C13)O2 (centres undefined),-2,3,429*,206,0[21 µM]
O=c1[nH]cnc2ccc([N+](=O)[O-])cc12,0,49,397*,131,0
Cc1ccc(NC2CC(=O)N(c3ccc(N4CCCCC4)cc3)C2=O)cc1 (centres undefined),0,4,680*,348,0[21 µM]
O=C(CCSc1ccccc1)Nc1ncccn1,0,9,731*,368,0
C[C@@]12C(=O)Nc3ccc(Br)cc3C(=O)N1[C@H]1c3ccccc3OC[C@@H]1[C@@H]2c1ccccc1,·,39,+,304,-1
O=C(CCN1C(=O)S/C(=C\c2ccccc2)C1=O)Nc1ccc(O)cc1C(=O)O,-1,21,-10,482,·
O=[N+]([O-])C(/C=C(/Cl)[N+](=O)[O-])=C(N1CCCCC1)N1CCCCC1,0,22,68,185,·
O=C(/C(=N\Nc1ccc(Br)cc1)Sc1nnnn1-c1ccccc1)c1ccccc1,0,12,739*,167,0
O=C(NC1CCCC1)c1cc(-c2ccccc2O)on1,1,7,96,346,·
CCOC(=O)C1=C(COC(=O)c2ccco2)NC(=O)NC1CC (centres undefined),·,·,5,251,·
Cc1ccc(C(=O)COC(=O)c2cc(=O)[nH]c3ccccc23)cc1C,0,-1,13,221,·
O=C(Nc1ccc2c(c1)CCCN2C(=O)c1cccs1)c1cccc(F)c1,1,-32,566*,296,-1
Cc1ccc(S(=O)(=O)CCC(=O)Oc2ccc(-c3nnco3)cc2)cc1,0,-2,10,184,·
CN(CC(=O)Nc1cccc(F)c1)CC(=O)Nc1cccc(S(N)(=O)=O)c1,0,6,740*,100,0
COc1ccc(-c2cc(C#N)nc(N3CCN(c4ccccc4)CC3)n2)cc1,-1,-1,425*,420,0
